Experiments:
Carbonic anhydrase 2 = Carbonic anhydrase 2 (Homo sapiens, UniProt P00918); assay: Inhibition of human recombinant carbonic anhydrase 2 expressed in Escherichia coli by stopped flow CO2 hydration assay
Carbonic anhydrase 9 = Carbonic anhydrase 9 (Homo sapiens, UniProt Q16790); assay: Inhibition of human recombinant carbonic anhydrase 9 expressed in Escherichia coli by stopped flow CO2 hydration assay
How it was run: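 Recombinant human CA IX produced in E. coli, used at 8.0 nM; CO2 hydration activity followed by stopped-flow. IC50 is taken from seven-concentration dose–response curves fitted by nonlinear least squares, mean of at least three determinations. Ki is derived by Cheng–Prusoff, Ki = IC50/(1 + [S]/Km), where [S] is the CO2 concentration used.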

Carbonic anhydrase 1 = Carbonic anhydrase 1 (Homo sapiens, UniProt P00915); assay: Inhibition of human recombinant carbonic anhydrase 1 expressed in Escherichia coli by stopped flow CO2 hydration assay
Carbonic anhydrase 7 = Carbonic anhydrase 7 (Homo sapiens, UniProt P43166)
Carbonic anhydrase 4 = Carbonic anhydrase 4 (Homo sapiens, UniProt P22748)
[1] = molecular target: Carbonic anhydrase 5B, mitochondrial (Homo sapiens, UniProt Q9Y2D0)
[2] = molecular target: Carbonic anhydrase 5A, mitochondrial (Homo sapiens, UniProt P35218)
Sequence of Carbonic anhydrase 5A, mitochondrial (P35218 whole entry): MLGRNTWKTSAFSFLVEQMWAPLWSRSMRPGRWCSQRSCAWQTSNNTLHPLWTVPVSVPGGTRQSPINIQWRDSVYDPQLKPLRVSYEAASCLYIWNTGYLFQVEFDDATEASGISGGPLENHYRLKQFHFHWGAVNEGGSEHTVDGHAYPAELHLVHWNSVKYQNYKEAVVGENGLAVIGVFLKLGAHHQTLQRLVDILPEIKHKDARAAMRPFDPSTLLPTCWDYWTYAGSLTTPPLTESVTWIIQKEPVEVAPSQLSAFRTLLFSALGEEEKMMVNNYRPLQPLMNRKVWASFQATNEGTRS

Sequence of Carbonic anhydrase 1 (P00915 whole entry): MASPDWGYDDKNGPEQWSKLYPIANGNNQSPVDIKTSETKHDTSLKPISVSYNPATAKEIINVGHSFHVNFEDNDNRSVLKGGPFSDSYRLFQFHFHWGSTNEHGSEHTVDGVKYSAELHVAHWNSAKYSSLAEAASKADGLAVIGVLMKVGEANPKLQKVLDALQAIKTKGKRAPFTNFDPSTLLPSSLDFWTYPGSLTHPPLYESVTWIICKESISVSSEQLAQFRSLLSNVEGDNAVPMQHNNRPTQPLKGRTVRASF
Sequence of Carbonic anhydrase 4 (P22748 whole entry): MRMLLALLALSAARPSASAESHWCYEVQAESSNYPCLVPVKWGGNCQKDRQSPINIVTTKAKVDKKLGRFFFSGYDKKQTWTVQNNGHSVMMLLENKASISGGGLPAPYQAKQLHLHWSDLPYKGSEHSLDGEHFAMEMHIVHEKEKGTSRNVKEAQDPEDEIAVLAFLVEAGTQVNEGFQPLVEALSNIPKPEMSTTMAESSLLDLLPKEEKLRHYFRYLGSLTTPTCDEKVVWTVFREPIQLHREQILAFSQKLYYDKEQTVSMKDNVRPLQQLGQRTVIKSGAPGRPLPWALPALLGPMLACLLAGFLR
Sequence of Carbonic anhydrase 7 (P43166 whole entry): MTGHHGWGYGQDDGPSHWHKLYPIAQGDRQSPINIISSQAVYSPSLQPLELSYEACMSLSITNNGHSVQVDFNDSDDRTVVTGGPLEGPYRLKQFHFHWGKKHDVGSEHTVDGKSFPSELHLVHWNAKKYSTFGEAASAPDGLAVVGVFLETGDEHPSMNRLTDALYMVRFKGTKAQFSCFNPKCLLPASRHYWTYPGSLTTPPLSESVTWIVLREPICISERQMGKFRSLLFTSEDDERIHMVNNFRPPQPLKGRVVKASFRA
Sequence of Carbonic anhydrase 5B, mitochondrial (Q9Y2D0 whole entry): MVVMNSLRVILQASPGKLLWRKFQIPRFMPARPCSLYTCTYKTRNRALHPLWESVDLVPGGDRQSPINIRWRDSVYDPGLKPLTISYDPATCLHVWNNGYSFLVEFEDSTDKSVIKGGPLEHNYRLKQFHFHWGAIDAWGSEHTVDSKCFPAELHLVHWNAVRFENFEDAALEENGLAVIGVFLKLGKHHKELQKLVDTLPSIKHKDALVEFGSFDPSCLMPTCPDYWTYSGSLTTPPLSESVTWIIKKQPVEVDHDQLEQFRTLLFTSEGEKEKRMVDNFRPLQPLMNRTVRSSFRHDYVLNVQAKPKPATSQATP

Structure (SMILES)	Ki (Carbonic anhydrase 2) [µM]	Ki (Carbonic anhydrase 9) [µM]	Ki (Carbonic anhydrase 1) [µM]	further results
Nc1ccc2c(c1)S(=O)(=O)NC2=O	> 50	0.61	> 50	
O=C1NS(=O)(=O)c2cc([N+](=O)[O-])ccc21	> 50		> 50	
[N-]=[N+]=Nc1ccc2c(c1)S(=O)(=O)NC2=O		0.466		
O=C1NS(=O)(=O)c2cc(-n3cc(-c4ccccc4)nn3)ccc21		0.484	> 50	
O=C1NS(=O)(=O)c2cc(-n3cc(-c4ccccc4C(F)(F)F)nn3)ccc21	> 50	0.443		
O=C1NS(=O)(=O)c2ccccc21 [SACCHARIN]				pKa (physchem): 1.3; Ki (Carbonic anhydrase 7): 0.01 µM; Ki (Carbonic anhydrase 4): 7.92 µM; Ki [1]: 7.21 µM; Ki [2]: 10.1 µM

The next lines start with results.

Ki (Carbonic anhydrase 2) [µM]	Ki (Carbonic anhydrase 9) [µM]	Ki (Carbonic anhydrase 1) [µM]	Structure (SMILES)	further results
	0.0897	> 50	Cc1cccc(-c2cn(-c3ccc4c(c3)S(=O)(=O)NC4=O)nn2)c1	
> 50	0.341		COc1ccc(-c2cn(-c3ccc4c(c3)S(=O)(=O)NC4=O)nn2)cc1	
	0.0478	> 50	Cc1cc(-c2cn(-c3ccc4c(c3)S(=O)(=O)NC4=O)nn2)ccc1F	
> 50	0.0957		COc1ccc(-c2cn(-c3ccc4c(c3)S(=O)(=O)NC4=O)nn2)c(C)c1	
> 50	0.0495	> 50	O=C1NS(=O)(=O)c2cc(-n3cc(CO[C@@H]4O[C@H](CO)[C@@H](O)[C@H](O)[C@H]4O)nn3)ccc21	

From ChEMBL document CHEMBL3232792, “Cyclic secondary sulfonamides: unusually good inhibitors of cancer-related carbonic anhydrase enzymes” (J Med Chem, 2014)
